Legend:
[1] = biological target: T1, Nuclear receptor subfamily 1 group I member 2 (Homo sapiens, UniProt O75469); assay: (§1) Induction of human SXR transcriptional activity expressed in human HepG2 cells coexpressing GAL4 at 5 X 10^-6 M after 48 hrs by luciferase reporter gene assay relative to vehicle-treated control; format: cell-based; details: hepg2, 48 h, 5 µM
T1 sequence (O75469 whole entry): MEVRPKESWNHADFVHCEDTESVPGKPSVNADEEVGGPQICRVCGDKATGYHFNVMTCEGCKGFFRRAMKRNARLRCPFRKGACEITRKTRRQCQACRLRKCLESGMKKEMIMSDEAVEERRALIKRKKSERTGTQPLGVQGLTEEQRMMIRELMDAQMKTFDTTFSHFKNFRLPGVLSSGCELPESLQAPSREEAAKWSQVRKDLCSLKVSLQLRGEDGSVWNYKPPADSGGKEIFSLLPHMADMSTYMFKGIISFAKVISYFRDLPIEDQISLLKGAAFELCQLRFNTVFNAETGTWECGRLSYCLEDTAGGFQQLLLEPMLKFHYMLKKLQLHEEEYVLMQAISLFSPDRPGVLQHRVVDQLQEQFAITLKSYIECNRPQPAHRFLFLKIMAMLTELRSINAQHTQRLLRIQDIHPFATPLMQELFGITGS
In short: (§2)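 HepG2 cells (2 × 10^5 per well), maintained in Eagle's modified medium with 10% FCS and 1% each penicillin/streptomycin, transfected with pM-SXR (GAL4 fusion), pGVP2-GAL2 reporter and pRL-CMV. 24 h after transfection, treated in fresh medium with compound or ethanol vehicle for 48 h. Dual-luciferase read-out, firefly normalized to Renilla. Three independent experiments; mean ± SD.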

MG-63 [2] = assay: Prodrug conversion in human MG63 cells assessed as formation of deuterium 2-methyl-3-((2E,6E,10E)-3,7,11,15-tetramethylhexadeca-2,6,10,14-tetraenyl)naphthalene-1,4-dione at 1 uM for 24 hrs by LC-APCI-MS/MS analysis; format: ADME, cell-based; details: mg-63, 24 h
In short: (§3)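 MG-63 human osteosarcoma cells incubated with compound at a final 1.0 μM, 37 °C, 24 h. Cellular vitamin K compounds extracted with hexane. Converted menaquinone-4 and its epoxide quantified by LC-APCI-MS/MS. Three independent experiments; mean ± SD.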

MG-63 [3] = assay: Prodrug conversion in human MG63 cells assessed as formation of deuterium 1a-methyl-7a-((2E,6E,10E)-3,7,11,15-tetramethylhexadeca-2,6,10,14-tetraenyl)naphtho[2,3-b]oxirene-2,7(1aH,7aH)-dione at 1 uM for 24 hrs by LC-APCI-MS/MS analysis; format: ADME, cell-based; details: mg-63, 24 h; in short: as §3
MG-63 [4] = assay: Prodrug conversion in human MG63 cells assessed as formation of MK-4 at 1 uM for 24 hrs by LC-APCI-MS/MS analysis; format: ADME, cell-based; details: mg-63, 24 h; in short: as §3
[5] = biological target: T2, SXR (nuclear receptor subfamily 1 group I member 2) (Homo sapiens, UniProt O75469); assay: as §1; format: cell-based; details: HepG2 cells expressing human SXR and GAL4, read-out: FC; in short: as §2
T2 sequence (O75469 whole entry): T1 sequence (O75469 whole entry)

SMILES | Activity [1] | Drug metabolism (MG-63 [2]) | Drug metabolism (MG-63 [3]) | Drug metabolism (MG-63 [4]) | fold induction at 48 h, 5 µM [5]
[2H]c1c([2H])c([2H])c2c(c1[2H])C(=O)C(C/C=C(\C)CCCC(C)CC/C=C(\C)CCC=C(C)C)=C(C([2H])([2H])[2H])C2=O (centres undefined) | Active |  |  |  | 
[2H]c1c([2H])c([2H])c2c(c1[2H])C(=O)C(C/C=C(\C)CCCC(C)CCCC(C)CCC=C(C)C)=C(C([2H])([2H])[2H])C2=O (centres undefined) | Not Active |  |  |  | 
[2H]c1c([2H])c([2H])c2c(c1[2H])C(=O)C(C/C=C(\C)CCCC(C)CCCC(C)CCCC(C)C)=C(C([2H])([2H])[2H])C2=O (centres undefined) | Not Active |  |  |  | 
[2H]c1c([2H])c([2H])c2c(c1[2H])C(=O)C(CCC(C)CCCC(C)CCCC(C)CCCC(C)C)=C(C([2H])([2H])[2H])C2=O (centres undefined) | Not Active |  |  |  | 
[2H]c1c([2H])c([2H])c2c(c1[2H])C(=O)C(C/C=C(\C)CC([2H])([2H])/C=C(/CC/C=C(\C)CCC=C(C)C)C([2H])([2H])[2H])=C(C([2H])([2H])[2H])C2=O |  | Active | Active | Active | 

Results, then the compound that gave them:

Activity [1] | Drug metabolism (MG-63 [2]) | Drug metabolism (MG-63 [3]) | Drug metabolism (MG-63 [4]) | fold induction at 48 h, 5 µM [5] | SMILES
 |  |  |  | 7 | [2H]c1c([2H])c([2H])c2c(c1[2H])C(=O)C(C/C=C(\C)CC/C=C(\C)CC/C=C(\C)CCC=C(C)C)=C(C([2H])([2H])[2H])C2=O
Active | Active | Active | Active |  | [2H]c1c([2H])c([2H])c2c(c1[2H])C(=O)C(C/C=C/CC/C=C(\C)CC/C=C(\C)CCC=C(C)C)=C(C([2H])([2H])[2H])C2=O
Active | Active | Active | Active |  | [2H]c1c([2H])c([2H])c2c(c1[2H])C(=O)C(C/C=C(\C)CC/C=C/CC/C=C(\C)CCC=C(C)C)=C(C([2H])([2H])[2H])C2=O
Active | Active | Active | Active |  | [2H]c1c([2H])c([2H])c2c(c1[2H])C(=O)C(C/C=C(\C)CC/C=C(\C)CC/C=C/CCC=C(C)C)=C(C([2H])([2H])[2H])C2=O
Active | Active | Active | Active |  | [2H]c1c([2H])c([2H])c2c(c1[2H])C(=O)C(C/C=C(\C)CC/C=C(\C)CC/C=C(\C)CC/C=C/C)=C(C([2H])([2H])[2H])C2=O

Reference: ChEMBL document CHEMBL2021905, “Structure-activity relationship of novel menaquinone-4 analogues: modification of the side chain affects their biological activities” (J Med Chem, 2012)
